Compound activity from PubChem.
Compounds with a hit are over-represented: about 4.1% of the library has one in this group of screens.
Tb MetRS inh – blocks T. brucei methionyl-tRNA synthetase activity; purified T. brucei MetRS, ATP depletion, Kinase-Glo luminescence; actives 0.4% (n = 360,000); inhibition, % at 11.9 µM;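 active = inhibition above a per-plate cutoff of the control wells' mean inhibition plus 3 SD, cut at about 5.5% in these data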
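Material: T. brucei methionyl-tRNA synthetase, purified; reagent: substrates ATP, L-methionine and bulk Escherichia coli tRNA; dosing: 11.9 µM single point; timing: 15 min plus 2 h at 25 °C; detection: luminescence of leftover ATP; evaluation: % inhibition; control set: DMSO-only wells as low control; replicates: singlicate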
Efflux pump inh – inhibitors of Candida antifungal efflux pumps expressed in yeast; S. cerevisiae Candida pump triplex, Nile Red efflux; inhibition, % at 10 µM; actives 0.44% (n = 330,000); AID 485275;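 active = plate passing quality check with inhibition over a set limit, or well fluorescence over plate mean plus 4 SD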;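 also: Nile Red retained in pooled yeast measured as flow cytometry median fluorescence; higher means more Nile Red kept so more efflux inhibition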
TAG inh – reduces triacylglycerol accumulation in H9c2 cells; AID 651582; Nile Red lipid (TAG) fluorescence; cells loaded with 200 µM oleic acid; inhibition, % at 12.5 µM; actives 0.66% (n = 230,000);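 active = pattern-corrected inhibition of lipid staining of at least 50% with the nuclear-stain viability signal not falling by more than 50%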
SMARCA2 activ – SMARCA2 function activation, primary screen; MG213 cells, MMTV-luciferase reporter, dexamethasone, overnight; activation, % at 9.1 µM; actives 1% (n = 370,000); in the data active = activation above about 7.8%
AHR activator – human AHR activation; AHR-responsive luciferase reporter cells, luminescence; activation, % at 5 µM; actives 2.5% (n = 320,000); AID 2796; in the data active = activation above about 47%
Target sequence (P35869 whole entry, looked up): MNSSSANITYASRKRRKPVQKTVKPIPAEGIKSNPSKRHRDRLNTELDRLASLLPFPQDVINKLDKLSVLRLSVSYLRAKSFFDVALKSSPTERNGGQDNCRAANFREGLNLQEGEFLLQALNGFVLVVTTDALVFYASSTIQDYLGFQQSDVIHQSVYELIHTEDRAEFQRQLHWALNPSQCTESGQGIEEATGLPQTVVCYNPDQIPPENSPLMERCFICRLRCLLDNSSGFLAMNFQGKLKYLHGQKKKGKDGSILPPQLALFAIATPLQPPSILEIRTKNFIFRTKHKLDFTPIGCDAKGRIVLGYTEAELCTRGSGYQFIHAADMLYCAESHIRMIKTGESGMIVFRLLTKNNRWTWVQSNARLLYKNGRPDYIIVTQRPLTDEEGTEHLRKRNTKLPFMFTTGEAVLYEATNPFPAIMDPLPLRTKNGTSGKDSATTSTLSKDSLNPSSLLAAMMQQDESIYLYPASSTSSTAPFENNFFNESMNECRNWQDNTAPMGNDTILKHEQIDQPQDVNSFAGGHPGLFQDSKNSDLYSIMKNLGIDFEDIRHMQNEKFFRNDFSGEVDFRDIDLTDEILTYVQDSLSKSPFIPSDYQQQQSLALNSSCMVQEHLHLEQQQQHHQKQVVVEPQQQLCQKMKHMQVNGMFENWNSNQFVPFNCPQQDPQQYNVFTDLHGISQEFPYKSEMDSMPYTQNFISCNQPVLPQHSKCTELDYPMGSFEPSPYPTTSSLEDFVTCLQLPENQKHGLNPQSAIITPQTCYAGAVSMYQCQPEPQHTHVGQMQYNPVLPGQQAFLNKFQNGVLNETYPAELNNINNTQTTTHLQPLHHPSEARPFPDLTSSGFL
Of the large screens only hits and unclear results are named; the others gave an inactive call.

O=C(C1CCCN(Cc2ccc3c(c2)OCO3)C1)N1CCCC1 (centres undefined)	none
COc1ccnc(CSC(N)=Nc2ccccc2C(F)(F)F)c1	none (no result: TAG inh)
FC(F)(F)c1nc(N2CCN(c3ccccc3)CC2)nc2c1CCCCC2	AHR activator 65
Cc1cc2n(n1)C(c1ccccc1)Nc1ccccc1-2 (centres undefined)	none (no result: TAG inh)
COc1cc2ccccc2cc1C(=O)Nc1sc2c(c1C(N)=O)CCN(C(C)C)C2	TAG inh 54.2
CCOc1ccc(Nc2nc(C)cc(C)c2C#N)cc1	AHR activator 80 (no result: TAG inh)
CCCCN(C)C(=O)CCCCn1c(=O)[nH]c2cc(OCC)c(OCC)cc2c1=O	TAG inh 51.1
CCOC(=O)c1ccc(-n2ccnc2)c(NC(=O)c2ccc(Cl)cc2)c1	AHR activator 53.4 (no result: TAG inh)
C#CCCN([C@@H](CC(C)C)C(=O)OC)S(=O)(=O)c1ccc(F)cc1Br	none (no result: Tb MetRS inh, Efflux pump inh, TAG inh, AHR activator)
Cc1ccn2c(NC(=O)c3cccs3)c(-c3ccccc3)nc2c1	none (no result: TAG inh)
Cc1ccc(C(=O)c2no[n+]([O-])c2C(=O)c2ccc(C)cc2)cc1	TAG inh 52
O=C(Nc1ccc(C(F)(F)F)cc1)c1cccnc1N1CCOCC1	AHR activator 60.6 (no result: TAG inh)
COc1ccc(NC(=O)c2cc(-c3cc(C)cc(C)c3O)n[nH]2)cc1Cl	AHR activator 80.3
O=C(Cn1cncn1)N/N=C/c1cccc2ccccc12	AHR activator 70 (no result: Efflux pump inh, TAG inh)
O=C(Nc1ccnc(-c2ccncc2)n1)C1CC1	AHR activator 52.0
COc1ccc([C@H]2CC(=O)C=C(c3ccc(Br)c4ccccc34)C2)cc1	none
O[C@H](COc1ccc(C(F)(F)F)cc1)CN1CCC(C(O)(c2ccccc2)c2ccccc2)CC1	none (no result: Tb MetRS inh, Efflux pump inh, TAG inh, AHR activator)
CC(C)=CCc1c(O)cc2c(c1O)C(=O)CC(c1ccccc1)O2 (centres undefined)	AHR activator 51 (no result: TAG inh)
COC(=O)C[C@H]1CC[C@H]2[C@H](COc3ccc(NC(=O)c4cccs4)cc3C(=O)N2C)O1	none (no result: Tb MetRS inh, Efflux pump inh, TAG inh, AHR activator)
O=C(Nc1nccs1)c1ccc(Br)o1	AHR activator 57.5 (no result: TAG inh)
C[C@H](O)[C@@H]1C(=O)N2CCc3c([nH]c4c(-c5ccc6c(c5)OCO6)cccc34)[C@@H]2C[C@@H]1N(C)C(=O)Nc1ccccc1	none (no result: Tb MetRS inh, Efflux pump inh, TAG inh, AHR activator)
CCN(CC)CCNc1ccc(CO)c2sc3ccccc3c(=O)c12	none
O=C(Nc1ccc2c(c1)oc1ccccc12)C1CC1	AHR activator 74.5
O=C(NCc1ccccc1C(F)(F)F)c1cccc2c1C(=O)c1ccc(N3CCC(N4CCCCC4)CC3)cc1S2(=O)=O	SMARCA2 activ 20 (no result: Efflux pump inh, AHR activator)
CCOCc1cnc(C)nc1NCC(=O)c1c(C)[nH]c2ccccc12	none
Cc1nc2cc(C(=O)N3CCN(C(=O)OCc4ccccc4)CC3)ccc2n1C1CCCC1	none (no result: Tb MetRS inh, Efflux pump inh, TAG inh, AHR activator)
Cn1cncc1C#Cc1ccc2cc(CCCO)oc(=O)c2c1	none (no result: TAG inh)
CC(C)CN1C(=O)c2ccc(NC(=O)C3CC3)cc2C1=O	none
CCOc1ccc(-n2c(SCC(=O)Nc3cc4oc5ccccc5c4cc3OC)nnc2-c2cccc(Cl)c2)cc1	none (no result: Tb MetRS inh, Efflux pump inh, TAG inh, AHR activator)
CC(C)C[C@@H]1COc2cc(Br)ccc2S(=O)(=O)N1Cc1cn(CC2CCCCC2)nn1	none (no result: Tb MetRS inh, Efflux pump inh, TAG inh, AHR activator)
COc1ccccc1-c1nc(C#N)c(NCCCn2ccnc2)o1	AHR activator 70
COc1ccc(-n2cccc2C=O)cc1	none (no result: TAG inh)
CC(C)(C)c1ccc(-c2n[nH]c(=S)n2/N=C/c2ccncc2)cc1	AHR activator 75
O=C(c1cccnc1Cl)N1CCC(Oc2cccnc2)CC1	none (no result: Tb MetRS inh, Efflux pump inh, TAG inh, AHR activator)
O=C(NC1CCCC1)C1CCN(S(=O)(=O)c2ccc3[nH]c(=O)oc3c2)CC1	none (no result: Tb MetRS inh, Efflux pump inh, TAG inh, AHR activator)
CCSC1=N/C(=C\C=C2/Oc3ccccc3N2CC)C(=O)S1	AHR activator 74.5
Cc1ccc(C(=O)N/C(=C\c2ccc(-c3cccc([N+](=O)[O-])c3)o2)C(=O)NC(C)(C)C)cc1	AHR activator 56 (no result: TAG inh)
CC(C)c1[nH]nc2c1C(c1cccc(C(F)(F)F)c1)N(Cc1ccccc1)C2=O (centres undefined)	none (no result: Tb MetRS inh, Efflux pump inh, TAG inh, AHR activator)
Cn1c2ccc(Br)cc2c2nnc(SCC(=O)O)nc21	AHR activator 54 (no result: TAG inh)
Cc1ccc(-c2n[nH]c(=S)n2/N=C/c2cccn2C)cc1	none
O=C(NC1CCCCN(Cc2ccc(Cl)cc2)C1=O)c1cccc(C(F)(F)F)c1 (centres undefined)	none (no result: Tb MetRS inh, Efflux pump inh, TAG inh, AHR activator)
O=C(Nc1nccs1)c1ccc(-c2ccc(F)c(Cl)c2)o1	AHR activator 71.9
COc1ccnc(CSC(N)=Nc2cccc(C(F)(F)F)c2)c1	AHR activator 55 (no result: TAG inh)
COc1ccc(/C(N)=N/OC(=O)c2ccc(Br)o2)cc1	AHR activator 68.5 (no result: TAG inh)
CNC(=O)c1[nH]cnc1C(=O)Nc1ccc(C)cc1	none
CCOc1ccccc1N=Nc1c(C)[nH]n(C(N)=S)c1=O	AHR activator 64.6 (no result: TAG inh)
Cn1cc(C(=O)C(=O)N2CCCc3ccccc32)c2ccccc21	AHR activator 67.8
CCOC(=O)C1(Cc2ccccc2)CCN(Cc2cccc(C#N)c2)CC1	none (no result: Tb MetRS inh, Efflux pump inh, TAG inh, AHR activator)
Oc1ccc(N=Nc2ccc3c(c2)OCCO3)c(O)c1	none
CC1(c2nnnn2Cc2ccccc2)CCCC(=O)N1Cc1cccs1 (centres undefined)	none (no result: Tb MetRS inh, Efflux pump inh, TAG inh, AHR activator)
COc1ccc(NC(=O)c2oc3ccccc3c2NC(=O)C2CC2)cc1	AHR activator 72 (no result: TAG inh)
Cc1csc(=N)n1-c1ccc(Cl)cc1	none (no result: TAG inh)
O=C(Nc1c(F)cccc1F)c1ccc(-n2cncn2)nc1	none
Cc1ccnc(N2C(=O)c3ccccc3C2=O)c1	none (no result: TAG inh)
COC(=O)CSc1nc(C)cc(C)c1C#N	none
CCC(C)N(C(=O)CSc1nnc(-c2cc(OC)c(OC)c(OC)c2)o1)C(C)CC (centres undefined)	none (no result: Tb MetRS inh, Efflux pump inh, TAG inh, AHR activator)
C=CCc1c(C)nc(-c2ccccc2)nc1Nc1ccc(O)cc1	none (no result: TAG inh)
O=C(NC1CC1)c1cc2ccccc2o1	none (no result: TAG inh)
CCc1nnc(NC(=O)COc2ccc3c(c2)OCO3)s1	none (no result: TAG inh)
CCC(=O)Nc1nc2ccc3sc(C)nc3c2s1	AHR activator 68.7
CCC(=O)Nc1ccc(Cl)c(NC(=O)c2ccccc2OC)c1	AHR activator 51.1
CCn1ncc(C(=O)Nc2ccc(F)cc2)c1C	AHR activator 59.8
COc1ccc(N=C(NN)c2ccc3ccccc3n2)cc1	AHR activator 71
CC(=O)Nc1ccc(S(=O)(=O)NNC(=O)c2cc3c4ccccc4n(C)c3s2)cc1	AHR activator 75
O=C(Nc1cc(Cl)ccc1-n1cncn1)c1ccco1	none
O=C1C[C@H](C(=O)Nc2ccc(Cl)cc2)[C@@H](c2ccccc2)O1	none (no result: Tb MetRS inh, Efflux pump inh, TAG inh, AHR activator)
[O-][n+]1onc2c1CCc1nnccc1-2	none (no result: TAG inh)
CN(CC(=O)Nc1ccc(N2CCOCC2)cc1)CC(=O)Nc1ccc(N2CCOCC2)cc1	AHR activator 52
Cc1ccc(N/N=C/c2ccncc2)cc1	AHR activator 51 (no result: TAG inh)
O=S(=O)(c1ccc(F)cc1)n1c(CN2CCOCC2)nc2ccccc21	none (no result: Tb MetRS inh, Efflux pump inh, TAG inh, AHR activator)
